This note sets out measurements from ChEMBL document CHEMBL1127790, “Photodynamic antitumor agents: beta-methoxyethyl groups give access to functionalized porphycenes and enhance cellular uptake and activity” (J Med Chem, 1994).

The species named for data set [1] is Mus musculus. In words: Cellular uptake kinetics of Porphycenes saturation cell level (cs) in SSK2 murine fibrosarcoma cells. Type of data set: ADME. In outline: (§1)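 Murine fibrosarcoma cells (SSK2, C3H mouse-derived; MEM/5% FCS, 37 °C, 5% CO2), 2.5 × 10^5 plated and grown 18 h. Then 2 µM porphycene in DOPC liposomes diluted in MEM, incubated at 37 °C for varying times. Cells washed, trypsinized, counted, pelleted. Extraction with methanol then acetonitrile containing diphenylanthracene internal standard. Fluorescence read at ex 370 nm against calibration plots. Saturation level from monoexponential fit.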

The species named for data set [2] is Mus musculus. In words: Tested for phototoxic activity of compound on SSK2 cultivated murine fibrosarcoma cells. Type of data set: ADME, cell-based. As to conditions: light or radiation study, read-out: LD50 (the source's name). In outline:
(§2)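 SSK2 murine fibrosarcoma cells (C3H origin), 3 × 10^5 cells/dish after 18 h attachment, incubated 4 h at 37 °C/5% CO2 with sensitizer in DPPC liposomes (DPPC/sensitizer 100:1) diluted in MEM. Cells washed, irradiated in PBS with laser light at 20 mW/cm2 for 250 s (5 J/cm2), then kept 18 h in MEM/10% FCS. Viability by trypan blue exclusion, as percent of MEM-only controls, ≥5 dishes per point. LD50 in incubation medium by probit analysis.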

The species named for data set [3] is Mus musculus. In words: Cellular uptake kinetics of Porphycenes saturation cell level (cs) in SSK3 murine fibrosarcoma cells. Type of data set: ADME. In outline: as §1
Data set [4] is described as follows: Cellular uptake kinetics of Porphycenes saturation cell level (cs). Type of data set: ADME. In outline: as §1
The species entered for data set [5] is Mus musculus. In words: Tested for phototoxic activity of compound on SSK3 cultivated murine fibrosarcoma cells. Type of data set: ADME, cell-based. As to conditions: light or radiation study, read-out: LD50 (the source's name).
Data set [6] is filed under the species Mus musculus. Nature of the data set: Tested for Photodynamic activity of Sensitizers for cultivated SSK2 cells. Type of data set: ADME, cell-based. As to conditions: read-out: LD50 (the source's name). In outline:
as §2

The nature of data set [7]: (§3) Tested for Photodynamic activity of Sensitizers, lethal dose concentration in incubation media as obtained by probit analysis of SSK3 fibrosarcoma cells. Type of data set: ADME. As to conditions: Mus musculus, light or radiation study; read-out: LD50 (the source's name). An outline of the steps: as §2
The species entered for data set [8] is Mus musculus. In words: Cellular uptake kinetics of Porphycenes saturation cell level (cs)in SSK2 murine fibrosarcoma cells. Type of data set: ADME. In outline:
as §1

Data set [9] is filed under the species Mus musculus. The data set is described as §3. Type of data set: ADME, cell-based. As to conditions: in vivo, read-out: LD50 (the source's name). An outline of the steps:
as §2

For `CCCC1=Cc2nc1ccc1[nH]c(cc1CCC)c1nc(c(OC(C)=O)cc3[nH]c2cc3CCC)C(CCC)=C1`, the Cell saturation in data set [1] is listed as 1.2 pM (10e5*cells)-1. Moreover, the CC50 in data set [2] was 110 nM.
Take `CCCC1=Cc2nc1ccc1[nH]c(cc1CCOC)c1nc(ccc3[nH]c2cc3CCC)C(CCOC)=C1`: in data set [3], the Cell saturation was 14 pM (10e5*cells)-1.
With `CCCC1=Cc2nc1ccc1[nH]c(cc1CCC)c1nc(ccc3[nH]c2cc3CCC)C(CCC)=C1`, the Cell saturation in [1] was 1.5 pM (10e5*cells)-1.
For `COCCC1=Cc2nc1ccc1[nH]c(cc1CCOC)c1nc(ccc3[nH]c2cc3CCOC)C(CCO)=C1`, the Cell saturation in data set [4] was 9.3 pM (10e5*cells)-1. Further, the CC50 in data set [2] stood at 90 nM; in data set [5], 9.1 nM.
For the compound `CCCC1=Cc2nc1ccc1[nH]c(cc1CCO)c1nc(ccc3[nH]c2cc3CCC)C(CCO)=C1`, in data set [3], the Cell saturation is 26 pM (10e5*cells)-1.
Consider `COCCC1=Cc2nc1ccc1[nH]c(c3nc(ccc4[nH]c2cc4CCOC)C(CCOC)=C3)c2c(C(=O)OC)c(C(=O)O)ccc12`, for which, in data set [4], the Cell saturation is given as 7.3 pM (10e5*cells)-1. In addition, the values for the CC50 in [6] and in data set [7] were 130 nM and 13 nM, respectively.
Turning to `COCCC1=Cc2nc1ccc1[nH]c(cc1CCOC)c1nc(ccc3[nH]c2cc3CCOC)C(CCOC)=C1`, the CC50 in data set [2] stood at 8.5 nM. The Cell saturation in data set [8] is 9.3 pM (10e5·cells)-1.
For the compound `C=CC1=C(C)c2cc3[nH]c(cc4nc(cc5[nH]c(cc1n2)c(C)c5CCC(=O)O)C(CCC(=O)O)=C4C)c(C)c3C=C` [PROTOPORPHYRIN DISODIUM], the figures for the CC50 in data set [6] and in [9] were 19000 nM and 1900 nM, respectively.
